Laboratory results published in article PMC12366125 (ACS Medicinal Chemistry Letters, 2025).
Read-outs that look alike come from different tables or passages of the source. Values belong to the compound of their own block, whether it stands above or below them.

Tests used:
[1] = test system: A. baumannii AB19606; test: Broth microdilution standalone MIC; format: cell-based; details: Acinetobacter baumannii, AB19606, read-out: standalone MIC against AB19606
[2] = test system: A. baumannii AB5075; test: Broth microdilution standalone MIC; format: cell-based; details: Acinetobacter baumannii, AB5075, read-out: standalone MIC against AB5075
[3] = test system: AB4490; test: CLR potentiation, clinical isolate; format: cell-based, Acinetobacter baumannii; details: adjuvant at 10 μM
[4] = test system: AB4878; test: CLR potentiation, clinical isolate; format: cell-based, Acinetobacter baumannii; details: adjuvant at 10 μM
[5] = test system: AB5674; test: CLR potentiation, clinical isolate; format: cell-based, Acinetobacter baumannii; details: adjuvant at 10 μM
[6] = test system: AB4025; test: CLR potentiation, clinical isolate; format: cell-based, Acinetobacter baumannii; details: adjuvant at 10 μM
[7] = test system: AB4556; test: CLR potentiation, clinical isolate; format: cell-based, Acinetobacter baumannii; details: adjuvant at 10 μM
[8] = test system: AB4498; test: CLR potentiation, clinical isolate; format: cell-based, Acinetobacter baumannii; details: adjuvant at 10 μM
[9] = test system: AB3785; test: CLR potentiation, clinical isolate; format: cell-based, Acinetobacter baumannii; details: adjuvant at 10 μM
[10] = test system: AB4448; test: CLR potentiation, clinical isolate; format: cell-based, Acinetobacter baumannii; details: adjuvant at 10 μM
[11] = test system: HepG2 cells; test: XTT cell viability assay with HepG2 cells; format: cell-based, human; details: for TI: HepG2 IC50 / adjuvant concentration that reduces CLR MIC to breakpoint; for IC50: Homo sapiens
Summary of the method: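 Cytotoxicity is tested on HepG2 human hepatoma cells, using lead cyclized-linker 2-AI-benzimidazole conjugates and their parent amide analogues. IC50 is taken from dose-response curves. […] TI is not calculated for compounds without adjuvant activity.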

[12] = test system: AB4026; test: CLR potentiation, clinical isolate; format: cell-based, Acinetobacter baumannii; details: adjuvant at 10 μM
[13] = test system: AB4027; test: CLR potentiation, clinical isolate; format: cell-based, Acinetobacter baumannii; details: adjuvant at 10 μM
[14] = test system: AB4795; test: CLR potentiation, clinical isolate; format: cell-based, Acinetobacter baumannii; details: adjuvant at 10 μM
[15] = test system: AB5197; test: CLR potentiation, clinical isolate; format: cell-based, Acinetobacter baumannii; details: adjuvant at 10 μM
[16] = test system: AB4957; test: CLR potentiation, clinical isolate; format: cell-based, Acinetobacter baumannii; details: adjuvant at 10 μM
[17] = test system: AB3806; test: CLR potentiation, clinical isolate; format: cell-based, Acinetobacter baumannii; details: adjuvant at 10 μM
[18] = test system: AB8967; test: CLR potentiation, clinical isolate; format: cell-based, Acinetobacter baumannii; details: adjuvant at 10 μM
[19] = test system: AB3927; test: CLR potentiation, clinical isolate; format: cell-based, Acinetobacter baumannii; details: adjuvant at 10 μM
[20] = test system: AB4991; test: CLR potentiation, clinical isolate; format: cell-based, Acinetobacter baumannii; details: adjuvant at 10 μM
[21] = test system: AB5256; test: CLR potentiation, clinical isolate; format: cell-based, Acinetobacter baumannii; details: adjuvant at 10 μM
[22] = test system: AB4269; test: CLR potentiation, clinical isolate; format: cell-based, Acinetobacter baumannii; details: adjuvant at 10 μM
[23] = test system: AB5711; test: CLR potentiation, clinical isolate; format: cell-based, Acinetobacter baumannii; details: adjuvant at 10 μM
[24] = test system: AB4052; test: CLR potentiation, clinical isolate; format: cell-based, Acinetobacter baumannii; details: adjuvant at 10 μM
[25] = test system: AB2828; test: CLR potentiation, clinical isolate; format: cell-based, Acinetobacter baumannii; details: adjuvant at 10 μM
[26] = test system: AB4857; test: CLR potentiation, clinical isolate; format: cell-based, Acinetobacter baumannii; details: adjuvant at 10 μM
[27] = test system: AB3560; test: CLR potentiation, clinical isolate; format: cell-based, Acinetobacter baumannii; details: adjuvant at 10 μM
[28] = test system: AB5001; test: CLR potentiation, clinical isolate; format: cell-based, Acinetobacter baumannii; details: adjuvant at 10 μM
[29] = test system: A. baumannii AB5075; test: Checkerboard assay colistin and compound; format: cell-based, Acinetobacter baumannii; details: COL alone
[30] = HepG2, 24 h, read-out: HepG2 IC50

- MIC [1]: ≥ 200 µM
- MIC [2]: ≥ 200 µM
Compound: Nc1nc(-c2ccc3nc(-c4ccc(Cl)cc4Cl)[nH]c3c2)c[nH]1 [Compound 11]

- MIC [1]: ≥ 200 µM
- MIC [2]: ≥ 200 µM
Compound: Nc1nc(-c2ccc3nc(-c4cccc(Cl)c4)[nH]c3c2)c[nH]1 [Compound 8]

- MIC [1]: ≥ 200 µM
- MIC [2]: ≥ 200 µM
Compound: COc1cc(OC)cc(-c2nc3ccc(-c4c[nH]c(N)n4)cc3[nH]2)c1 [Compound 15]

- CLR MIC fold reduction [3]: 64 fold
- CLR MIC fold reduction [4]: 32 fold
- CLR MIC fold reduction [5]: 128 fold
- CLR MIC fold reduction [6]: 16 fold
- CLR MIC fold reduction [7]: 8 fold
- CLR MIC fold reduction [8]: 8 [8] fold
- MIC [1]: 50 µM
- CLR MIC fold reduction [9]: 32 fold
- CLR MIC fold reduction [10]: 32 fold
- IC50 [11, 30]: 141.6 ± 1.1 µM
- CLR MIC fold reduction [12]: 32 fold
- CLR MIC fold reduction [13]: 32 fold
- CLR MIC fold reduction [14]: 16 fold
- CLR MIC fold reduction [15]: 32 fold
- CLR MIC fold reduction [16]: 2 fold
- CLR MIC fold reduction [17]: 32 fold
- CLR MIC fold reduction [18]: 64 fold
- CLR MIC fold reduction [19]: 128 fold
- CLR MIC fold reduction [20]: 32 fold
- CLR MIC fold reduction [21]: 128 fold
- CLR MIC fold reduction [22]: 2 fold
- CLR MIC fold reduction [23]: 64 fold
- MIC [2]: 50 µM
- CLR MIC fold reduction [24]: 4 fold
- CLR MIC fold reduction [25]: 16 fold
- CLR MIC fold reduction [26]: 16 fold
- CLR MIC fold reduction [27]: 16 fold
- CLR MIC fold reduction [28]: 32 fold
Compound: Cl.Nc1nc(-c2ccc3nc(-c4ccc(Cl)c(C(F)(F)F)c4)[nH]c3c2)c[nH]1 [Compound 25]
- TI [11]: 18.7–19.0

- CLR MIC fold reduction [3]: 4 fold
- CLR MIC fold reduction [4]: 16 fold
- CLR MIC fold reduction [5]: 64 fold
- CLR MIC fold reduction [6]: 16 fold
- CLR MIC fold reduction [7]: 4 [4] fold
- CLR MIC fold reduction [8]: 8 [8] fold
- MIC [1]: ≥ 200 µM
- CLR MIC fold reduction [9]: 64 fold
- CLR MIC fold reduction [10]: 16 fold
- IC50 [11, 30]: 73.5 ± 1.1 µM
- CLR MIC fold reduction [12]: 32 fold
- CLR MIC fold reduction [13]: 16 fold
- CLR MIC fold reduction [14]: 8 fold
- CLR MIC fold reduction [15]: 8 [8] fold
- CLR MIC fold reduction [16]: 4 fold
- CLR MIC fold reduction [17]: 4 [4] fold
- CLR MIC fold reduction [18]: 32 fold
- CLR MIC fold reduction [19]: 16 fold
- CLR MIC fold reduction [20]: 8 fold
- CLR MIC fold reduction [21]: 512 fold
- CLR MIC fold reduction [22]: 32 fold
- CLR MIC fold reduction [23]: 16 fold
- MIC [2]: ≥ 200 µM
- CLR MIC fold reduction [24]: 16 fold
- CLR MIC fold reduction [25]: 8 fold
- CLR MIC fold reduction [26]: 4 fold
- CLR MIC fold reduction [27]: 4 fold
- CLR MIC fold reduction [28]: 16 fold
Compound: Cl.Nc1nc(-c2ccc3nc(-c4ccc(Cl)c(Cl)c4)[nH]c3c2)c[nH]1 [Compound 5]
- TI [11]: 9.7–9.9

- MIC [1]: ≥ 200 µM
- MIC [2]: ≥ 200 µM
Compound: Nc1nc(-c2ccc3nc(-c4ccccc4Cl)[nH]c3c2)c[nH]1 [Compound 9]

- MIC [1]: ≥ 200 µM
- MIC [2]: ≥ 200 µM
Compound: Nc1nc(-c2ccc3nc(-c4cc(Cl)ccc4Cl)[nH]c3c2)c[nH]1 [Compound 12]

- COL MIC against AB5075 [29]: 1 mg/L
Compound: colistin

- MIC [1]: ≥ 200 µM
- MIC [2]: ≥ 200 µM
Compound: Nc1nc(-c2ccc3nc(-c4cccc(Cl)c4Cl)[nH]c3c2)c[nH]1 [Compound 10]

- MIC [1]: ≥ 200 µM
- MIC [2]: ≥ 200 µM
Compound: Nc1nc(-c2ccc3nc(-c4ccc(Cl)cc4)[nH]c3c2)c[nH]1 [Compound 7]

- MIC [1]: ≥ 200 µM
- MIC [2]: ≥ 200 µM
Compound: Cc1ccc(-c2nc3ccc(-c4c[nH]c(N)n4)cc3[nH]2)cc1C [Compound 17]

- MIC [1]: ≥ 200 µM
- MIC [2]: ≥ 200 µM
Compound: Nc1nc(-c2ccc3nc(-c4cc(Cl)c(Cl)c(Cl)c4)[nH]c3c2)c[nH]1 [Compound 6]

- MIC [1]: ≥ 200 µM
- MIC [2]: ≥ 200 µM
Compound: Cc1cc(C)cc(-c2nc3ccc(-c4c[nH]c(N)n4)cc3[nH]2)c1 [Compound 16]

- MIC [1]: > 200 µM
- IC50 ([11]; HepG2, read-out: IC50 against HepG2 cells): 69.8 µM
- MIC [2]: > 200 µM
Compound: Nc1nc(-c2ccc3nc(-c4cc(Cl)cc(Cl)c4)[nH]c3c2)c[nH]1 [Compound 2]
